Experimental data reported in ChEMBL document CHEMBL3608304, “Anti-inflammatory Labdane Diterpenoids from Leonurus macranthus” (J Nat Prod, 2015).
pIC50: −log10 of the molar value.

Legend:
[1] = Toxicity against mouse BV2 cells assessed as effect on cell viability at 80 uM incubated for 24 hrs by MTT assay; type: cell-based; conditions: bv-2, 24 h
BV-2 [2] = test: Inhibition of LPS-activated nitric oxide production in mouse BV2 cells pre-treated for 60 mins before LPS challenge for 24 hrs by Griess assay; type: functional, cell-based
How it was run: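 LPS-activated BV-2 microglial cells; NO production measured by Griess assay; indomethacin as positive control; results expressed as IC50 (μM).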

BV-2 [3] = test: Inhibition of LPS-activated nitric oxide production in mouse BV2 cells at 80 uM pre-treated for 60 mins before LPS challenge for 24 hrs by Griess assay; type: functional

| SMILES | pIC50 (BV-2 [2]) | Activity [1] | inhibition at 80 µM (BV-2 [3]) [%] |
| --- | --- | --- | --- |
| CC(=O)OCCC(C)(O)CCC1=C(C)C(=O)[C@@H](OC(C)=O)[C@H]2[C@@](C)(COC(C)=O)[C@H](OC(C)=O)CC[C@]12C (stereo partly drawn) | 4.90 | Non-toxic |  |
| CC(=O)O[C@@H]1CC[C@]2(C)C(CCC(C)(O)CCO)=C(C)C(=O)[C@@H](O)[C@H]2[C@@]1(C)CO (stereo partly drawn) |  |  | < 50 |
| CC(=O)OCC[C@]1(C)CC[C@@]2(O1)[C@H](C)[C@@H](OC(C)=O)[C@@H](O)[C@H]1[C@@](C)(COC(C)=O)[C@H](OC(C)=O)CC[C@@]12C | 5.00 | Non-toxic |  |
| COc1ccc2c(c1)c(CC(=O)O)c(C)n2C(=O)c1ccc(Cl)cc1 [INDOMETHACIN] | 4.45 |  |  |
| CC(=O)OC[C@@]1(C)[C@H](O)CC[C@]2(C)C(CCC(C)(O)CCO)=C(C)C(=O)[C@@H](OC(C)=O)[C@@H]12 (stereo partly drawn) |  |  | < 50 |
| CC(=O)OC[C@@]1(C)[C@H](OC(C)=O)CC[C@]2(C)C(CCC(C)(O)CCO)=C(C)C(=O)[C@@H](OC(C)=O)[C@@H]12 (stereo partly drawn) |  |  | 50 |
| CC(=O)O[C@@H]1C(=O)[C@@H](C)[C@]2(CC[C@@](C)(CCO)O2)[C@@]2(C)CC[C@@H](OC(C)=O)[C@](C)(CO)[C@H]12 | 4.79 | Non-toxic |  |
| CC(=O)OC[C@@]1(C)[C@H](O)CC[C@]2(C)C(CCC(C)(O)CCO)=C(C)C(=O)[C@@H](O)[C@@H]12 (stereo partly drawn) | 4.27 | Non-toxic |  |
| CC(=O)OCC[C@]1(C)CC[C@@]2(O1)[C@H](C)[C@@H](O)[C@@H](OC(C)=O)[C@H]1[C@@](C)(COC(C)=O)[C@H](OC(C)=O)CC[C@@]12C | 4.96 | Non-toxic |  |

Second part, led by results:

| pIC50 (BV-2 [2]) | SMILES | Activity [1] | inhibition at 80 µM (BV-2 [3]) [%] |
| --- | --- | --- | --- |
| 4.32 | CC(=O)OCC[C@]1(C)CC[C@@]2(O1)[C@H](C)C(=O)[C@@H](OC(C)=O)[C@H]1[C@@](C)(COC(C)=O)[C@H](OC(C)=O)CC[C@@]12C | Non-toxic |  |
| 4.34 | CC(=O)OCC[C@]1(C)CC[C@@]2(O1)[C@H](C)C(=O)[C@@H](O)[C@H]1[C@@](C)(COC(C)=O)[C@H](O)CC[C@@]12C | Non-toxic |  |
| 4.38 | CC(=O)OC[C@@]1(C)[C@H](OC(C)=O)CC[C@@]2(C)[C@H]1[C@H](O)C(=O)[C@@H](C)[C@]21CC[C@@](C)(CCO)O1 | Non-toxic |  |
| 4.20 | CC(=O)OCC[C@]1(C)CC[C@@]2(O1)[C@H](C)C(=O)[C@@H](OC(C)=O)[C@H]1[C@@](C)(COC(C)=O)[C@H](O)CC[C@@]12C | Non-toxic |  |
| 4.88 | CC(=O)OCC[C@]1(C)CC[C@@]2(O1)[C@H](C)[C@@H](O)C(=O)[C@H]1[C@@](C)(COC(C)=O)[C@H](O)CC[C@@]12C | Non-toxic |  |
| 4.68 | CC(=O)OC[C@@]1(C)[C@H](OC(C)=O)CC[C@@]2(C)[C@H]1[C@H](OC(C)=O)C(=O)[C@@H](C)[C@]21CC[C@@](C)(CCO)O1 | Non-toxic |  |
| 4.43 | CC(=O)OC[C@@]1(C)[C@H](O)CC[C@@]2(C)[C@H]1CC(=O)[C@@H](C)[C@]21CC[C@@](C)(CCO)O1 | Non-toxic |  |
